Assay results taken from ChEMBL document CHEMBL3526150, “Stereoselective interaction of pantoprazole with ABCG2. I. Drug accumulation in rat milk” (Drug Metab Dispos, 2012).

Key:
[1] = (§1) Fraction unbound in jugular and femoral vein-cannulated lactating Sprague-Dawley rat serum at 0.4 mg/ml, iv administered as infusion after 8 hrs by equilibrium dialysis method; assay type: ADME, organism-based; details: female, Sprague-Dawley, serum, 0.4 mg/ml
Summary of the method: (§2)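 Equilibrium dialysis of rat serum and milk against 0.133 M phosphate buffer (serum pH 7.45, milk pH 6.8), 8 h at 37°C, in 0.5 ml cells. Serum levels used were those seen in the infusion study. Both sides measured by LC-MS. n=4.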

[2] = Fraction unbound in jugular and femoral vein-cannulated lactating Sprague-Dawley rat whole milk at 0.4 mg/ml, iv administered as infusion after 8 hrs by equilibrium dialysis method; assay type: ADME, organism-based; summary of the method: as §2
[3] = Dissociation constant, pKa of the compound; assay type: physicochemical
[4] = (§3) Drug uptake in jugular and femoral vein-cannulated lactating Sprague-Dawley rat serum at 0.4 mg/ml, iv administered as infusion after 2 hrs by LC-MS analysis; assay type: ADME, organism-based; details: female, Sprague-Dawley, serum, 0.4 mg/ml, read-out: Drug uptake
Summary of the method: (§4)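 Lactating Sprague-Dawley rats on days 10–12 postpartum, cannulated. i.v. bolus of GF120918 (10 mg/kg in DMSO) or DMSO alone, then 10 min later an 8 h i.v. infusion of racemic drug in saline (0.4 mg/ml/h). Serum sampled at 2, 4, 6, 8 h. Milk collected by manual expression under light ketamine anesthesia at 8 h. Isomers quantified by LC-MS with zonisamide internal standard. n=5.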

[5] = system: Serum; test: Drug uptake in jugular and femoral vein-cannulated lactating Sprague-Dawley rat serum at 0.4 mg/ml, iv administered as infusion after 2 hrs by LC-MS analysis in presence of GF120918; assay type: ADME, organism-based; details: in vivo; summary of the method: as §4
[6] = (§5) Clearance in jugular and femoral vein-cannulated lactating Sprague-Dawley rat at 0.4 mg/ml, iv administered as infusion; assay type: ADME, organism-based; details: female, Sprague-Dawley, in vivo, 0.4 mg/ml
Summary of the method: (§6)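 Lactating Sprague-Dawley rats on days 10–12 postpartum, jugular and femoral cannulated under ketamine/xylazine. Crossover design: i.v. bolus of GF120918 (10 mg/kg in DMSO) or DMSO 10 min before an 8 h i.v. infusion of racemic drug in saline (0.4 mg/ml/h). Enantiomers measured by chiral LC-MS. Clearance = infusion rate / mean serum level over 2–8 h. M/S = 8 h milk level / serum level. n=5.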

[7] = Drug uptake in jugular and femoral vein-cannulated lactating Sprague-Dawley rat milk at 0.4 mg/ml, iv administered as infusion after 8 hrs by LC-MS analysis; assay type: ADME, organism-based; details: in vivo; summary of the method: as §4
[8] = Drug uptake in jugular and femoral vein-cannulated lactating Sprague-Dawley rat milk at 0.4 mg/ml, iv administered as infusion after 8 hrs by LC-MS analysis in presence of GF120918; assay type: ADME, organism-based; details: in vivo; summary of the method: as §4
[9] = biological target: T1, Broad substrate specificity ATP-binding cassette transporter ABCG2 (Rattus norvegicus, UniProt Q80W57); test: Activity at rat ABCG2 expressed in MDCK cells assessed as asymmetrical efflux ratio of permeability at 25 uM after 1 hr; assay type: ADME, cell-based
T1 sequence (Q80W57 whole entry): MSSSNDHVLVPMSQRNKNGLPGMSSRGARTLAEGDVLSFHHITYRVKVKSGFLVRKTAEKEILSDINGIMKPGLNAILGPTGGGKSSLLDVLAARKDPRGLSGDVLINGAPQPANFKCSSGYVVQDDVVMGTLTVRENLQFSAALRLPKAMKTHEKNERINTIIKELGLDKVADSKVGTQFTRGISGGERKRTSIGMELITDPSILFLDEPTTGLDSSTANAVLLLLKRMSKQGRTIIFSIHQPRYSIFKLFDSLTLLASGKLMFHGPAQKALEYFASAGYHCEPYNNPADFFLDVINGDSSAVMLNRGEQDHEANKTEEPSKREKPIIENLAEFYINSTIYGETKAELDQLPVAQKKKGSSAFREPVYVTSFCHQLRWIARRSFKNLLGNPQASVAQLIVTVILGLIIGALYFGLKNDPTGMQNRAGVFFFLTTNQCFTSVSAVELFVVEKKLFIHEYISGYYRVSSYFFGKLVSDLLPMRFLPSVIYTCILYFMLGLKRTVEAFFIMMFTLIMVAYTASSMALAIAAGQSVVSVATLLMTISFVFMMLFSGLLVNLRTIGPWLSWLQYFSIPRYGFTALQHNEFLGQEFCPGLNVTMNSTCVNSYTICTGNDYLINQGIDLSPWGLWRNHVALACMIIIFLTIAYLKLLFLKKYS
Summary of the method: (§7)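 Rat Abcg2-transfected and empty-vector MDCKII cells seeded at 1.0×10^6 cells/well on 3.0 μm Transwell filters, grown 4 days to TEER >200 Ω·cm². Racemic pantoprazole donor at 25 μM, 37°C, 5% CO2. Receiver sampled at 1, 2, 3, 4 h; [³H]mannitol checked monolayer integrity. Efflux ratio taken at 1 h from initial rates; n=3.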

[10] = Ratio of drug level in milk to serum in jugular and femoral vein-cannulated lactating Sprague-Dawley rat at 0.4 mg/ml, iv administered as infusion in presence of GF120918; assay type: ADME, organism-based; details: female, with GF120918
[11] = system: Serum; test: as §1; assay type: ADME, organism-based; details: in vivo, 8 h; summary of the method: as §2
[12] = system: Serum; test: as §3; assay type: ADME, organism-based; details: in vivo, 2 h; summary of the method: as §4
[13] = system: Rattus norvegicus; test: as §5; assay type: ADME, organism-based; details: in vivo; summary of the method: as §6
[14] = system: MDCK; test: Asymmetrical efflux ratio of permeability in MDCK cells at 25 uM after 1 hr; assay type: ADME, cell-based, Canis lupus familiaris; details: dog; summary of the method: as §7
[15] = Protein binding in human serum; assay type: ADME, cell-free; details: read-out: PB

| fraction unbound at 8 h [1] | fraction unbound at 8 h ([2]; female, Sprague-Dawley, whole milk, 0.4 mg/ml) | pKa [3] | concentration at 2 h [4] | Drug uptake [5] | clearance [6] | Drug uptake [7] | Drug uptake [8] | Ratio [9] | Kp [10] | Fu [11] | Fu ([2]; in vivo, 8 h) | Drug uptake [12] | CL [13] | Ratio [14] | fraction unbound [15] | SMILES |
| --- | --- | --- | --- | --- | --- | --- | --- | --- | --- | --- | --- | --- | --- | --- | --- | --- |
| 0.0238 | 0.271 | 3.9 | 1.63 µg/mL | 37% | 0.44 L/h/kg | 2.26 µg/mL | 1.1 µg/mL | 1.51 | 0.5 | – | – | – | – | – | – | COc1ccnc(C[S+]([O-])c2nc3cc(OC(F)F)ccc3[n-]2)c1OC.O.[Na+] (stereo in doubt; (-)) [PANTOPRAZOLE SODIUM] |
| – | – | – | – | – | – | 0.64 µg/mL | 0.53 µg/mL | 5.15 | – | 2.33% | 26% | 1.2 µg/mL | 0.57 L/h/kg | 0.9 | – | COc1ccnc(C[S+]([O-])c2nc3cc(OC(F)F)ccc3[n-]2)c1OC.O.[Na+] (stereo in doubt; (+)) [PANTOPRAZOLE SODIUM] |
| – | – | – | – | – | – | – | – | – | – | – | – | – | – | – | < 0.02 | COc1ccnc(C[S+]([O-])c2nc3ccc(OC(F)F)cc3[nH]2)c1OC (centres undefined) [PANTOPRAZOLE SODIUM] |
